Experimental data taken from ChEMBL document CHEMBL1153319, “Dancing of the second aromatic residue around the 6,8-diazabicyclo[3.2.2]nonane framework: influence on sigma receptor affinity and cytotoxicity” (J Med Chem, 2009).

What was measured:
[1] = target: Sigma non-opioid intracellular receptor 1 (Homo sapiens, UniProt Q99720); experiment: Binding affinity to sigma 1 receptor
How it was run: (§1)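 Guinea pig brain homogenate (about 75 µg protein) incubated with test compound, 2 nM [3H]-(+)-pentazocine (Kd 2.9 nM) in 50 mM Tris pH 7.4, 180 min at 37 °C. Nonspecific binding with 10 µM unlabeled (+)-pentazocine. Rapid filtration, water washes, solid scintillator counting. Ki by Cheng–Prusoff from six-concentration competition curves, triplicates, mean ± SEM of three experiments; single-point lines give inhibition at 1 µM.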

[2] = system: A-427; experiment: Cytotoxicity against human A427 cells after 96 hrs by crystal violet staining; type: functional, cell-based; details: A-427, 96 h
How it was run: (§2)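 Human tumour lines from DSMZ given a 20 µM primary screen for 96 h at 37 °C. Those cutting growth >50% versus untreated controls were then tested at 5 serial dilutions (DMSO stocks) for 96 h. Remaining cell density read by crystal violet staining. IC50 from least-squares dose-response fit using concentrations giving T/C 10–90%.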

[3] = Cytotoxicity against human LCLC-103H cells after 96 hrs by crystal violet staining; type: functional, cell-based; how it was run: as §2
[4] = system: 5637; experiment: Cytotoxicity against human 5637 cells after 96 hrs by crystal violet staining; type: functional, cell-based; details: Homo sapiens, 5637, 96 h; how it was run: as §2
[5] = system: DAN-G; experiment: Cytotoxicity against human DAN-G cells after 96 hrs by crystal violet staining; type: functional, cell-based; how it was run: as §2
[6] = target: Sigma non-opioid intracellular receptor 1 (Cavia porcellus) (UniProt Q60492); experiment: Displacement of [3H](+)-pentazocine from sigma 1 receptor in guinea pig brain membrane at 1 uM by scintillation analysis; type: cell membranes; how it was run: as §1
Chain of Sigma non-opioid intracellular receptor 1 (Cavia porcellus) (Q60492 whole entry): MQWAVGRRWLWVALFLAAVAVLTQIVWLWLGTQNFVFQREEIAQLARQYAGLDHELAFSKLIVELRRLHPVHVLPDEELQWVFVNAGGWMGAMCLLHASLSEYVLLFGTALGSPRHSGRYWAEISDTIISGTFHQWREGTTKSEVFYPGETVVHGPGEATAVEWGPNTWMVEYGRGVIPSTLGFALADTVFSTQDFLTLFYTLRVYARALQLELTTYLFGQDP

[7] = species: Rattus norvegicus; experiment: Displacement of [3H]1,3-ditolylguanine from sigma 2 receptor in rat liver membrane by solid scintillation analysis at 1 uM; type: cell membranes
[8] = system: MCF7; experiment: Cytotoxicity against human MCF7 cells after 96 hrs by crystal violet staining; type: functional, cell-based; details: MCF7, 96 h; how it was run: as §2
[9] = system: RT-4; experiment: Cytotoxicity against human RT4 cells after 96 hrs by crystal violet staining; type: functional, cell-based; details: RT-4, 96 h; how it was run: as §2
[10] = Displacement of [3H]1,3-ditolylguanine from sigma 2 receptor in rat liver membrane by solid scintillation analysis; type: cell membranes
[11] = target: Sigma non-opioid intracellular receptor 1 (Cavia porcellus, UniProt Q60492); experiment: Displacement of [3H](+)-pentazocine from sigma 1 receptor in guinea pig brain membrane by scintillation analysis; type: cell membranes
Chain of Sigma non-opioid intracellular receptor 1 (Cavia porcellus, UniProt Q60492) (Q60492 whole entry): as above

[12] = Selectivity ratio of IC50 for sigma 2 receptor in rat liver membrane to IC50 for sigma 1 receptor in guinea pig brain membrane; type: cell membranes
[13] = Selectivity for sigma 2 receptor in rat liver membrane over sigma 1 receptor in guinea pig brain membrane; type: cell membranes

Chain of Sigma non-opioid intracellular receptor 1 (Homo sapiens, UniProt Q99720) (Q99720 whole entry): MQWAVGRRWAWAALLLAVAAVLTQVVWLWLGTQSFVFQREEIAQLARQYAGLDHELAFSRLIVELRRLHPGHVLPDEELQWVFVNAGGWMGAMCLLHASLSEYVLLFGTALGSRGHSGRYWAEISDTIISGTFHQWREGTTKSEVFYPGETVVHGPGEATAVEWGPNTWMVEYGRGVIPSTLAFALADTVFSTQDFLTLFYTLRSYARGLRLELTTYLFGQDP

Row | SMILES | Ki [1] [µM] | IC50 [2] [µM] | IC50 [3] [µM] | IC50 [4] [µM] | IC50 [5] [µM] | Activity [6] [%] | Activity [7] [%] | IC50 [8] [µM] | IC50 [9] [µM] | Ki [10] [µM] | Ki [11] [µM] | Ratio IC50 [12] | fold change (FC) [13]
1 | COc1ccc(CN2CCN(Cc3ccccc3)[C@@H](CO)C2)cc1 | 0.012 |  |  |  |  |  |  |  |  |  |  |  | 
2 | CCCN1CC2C(=O)C[C@@H](c3ccccc3)C1CN2Cc1ccc(OC)cc1 (stereo partly drawn) |  | > 20 | > 20 | > 20 | > 20 | 40 | 11 | > 20 | > 20 |  |  |  | 
3 | C=CCN1C[C@H]2/C(=C\c3ccccc3)CC[C@@H]1CN2Cc1ccc(OC)cc1 |  | 3.93 | 17.8 | 10.9 | 9.82 |  |  | 7.25 | 14.1 | 0.566 | 0.104 | 5 | 
4 | C=CCN1C[C@H]2c3[nH]c4ccc(OC)cc4c3C[C@@H]1CN2Cc1ccc(OC)cc1 |  | 15.4 | > 20 | 16.1 | > 20 | 37 | 44 | > 20 | > 20 |  |  |  | 
5 | COc1ccc(CN2CC3CCC(=O)C2CN3Cc2ccccc2)cc1 (stereo not drawn) | 0.053 |  |  |  |  |  |  |  |  |  |  |  | 
6 | C=CCN1C[C@@H]2[C@H](OCc3ccccc3)CC[C@H]1CN2Cc1ccc(OC)cc1OC |  | 3.55 | 11.1 | 4.73 | 4.58 | 20 |  | 5.81 | 8.57 | 0.4 |  |  | 5
7 | C=CCN1C[C@@H]2[C@H](Oc3ccccc3)CC[C@H]1CN2Cc1ccc(OC)cc1OC |  | 7.09 | > 20 | 11.7 | 12.5 |  |  | 9.11 | 15.3 | 0.469 | 4.05 |  | 5
8 | C=CCN1C[C@@H]2[C@H](Oc3ccccc3)CC[C@H]1CN2Cc1ccc(OC)cc1 |  | 5.95 | > 20 | 14 | 15.8 |  |  | 12.7 | 19.1 | 0.479 | 2.12 |  | 5
9 | COc1ccc(CN2C[C@@H]3[C@H](c4ccccc4)CC(=O)[C@H]2CN3Cc2ccccc2)cc1 |  | 10.3 | > 20 | 18.3 | 16.1 | 17 | 0 | 19.4 | 20.5 |  |  |  | 
10 | C=CCN1C[C@H]2[C@H](OCc3ccccc3)CC[C@@H]1CN2Cc1ccc(OC)cc1 |  | 4.61 | 19.9 | 11.2 | 12.7 |  |  | 9.13 | 14.3 | 6.46 | 0.091 | 70 | 
11 | C=CCN1CC2C(=O)CCC1CN2Cc1ccc(OC)cc1 (stereo not drawn) | 1.6 |  |  |  |  |  |  |  |  |  |  |  | 
12 | C=CCN1CC2[C@@H](O)CCC1CN2Cc1ccc(OC)cc1 (stereo partly drawn) | 2.24 |  |  |  |  |  |  |  |  |  |  |  | 
